We go through 14 compounds from ChEMBL document CHEMBL3259656, “Discovery of AZD3199, An Inhaled Ultralong Acting β2 Receptor Agonist with Rapid Onset of Action” (ACS Med Chem Lett, 2014).

Data set [1] deals with Beta-2 adrenergic receptor (Homo sapiens, UniProt P07550). The data set can be described thus: Agonist activity at human beta-2 adrenergic receptor expressed in human H292 cells assessed as accumulation of intracellular cAMP after 1 hr by AlphaScreen assay. In kind it is functional, cell-based.
Sequence of Beta-2 adrenergic receptor (P07550 whole entry): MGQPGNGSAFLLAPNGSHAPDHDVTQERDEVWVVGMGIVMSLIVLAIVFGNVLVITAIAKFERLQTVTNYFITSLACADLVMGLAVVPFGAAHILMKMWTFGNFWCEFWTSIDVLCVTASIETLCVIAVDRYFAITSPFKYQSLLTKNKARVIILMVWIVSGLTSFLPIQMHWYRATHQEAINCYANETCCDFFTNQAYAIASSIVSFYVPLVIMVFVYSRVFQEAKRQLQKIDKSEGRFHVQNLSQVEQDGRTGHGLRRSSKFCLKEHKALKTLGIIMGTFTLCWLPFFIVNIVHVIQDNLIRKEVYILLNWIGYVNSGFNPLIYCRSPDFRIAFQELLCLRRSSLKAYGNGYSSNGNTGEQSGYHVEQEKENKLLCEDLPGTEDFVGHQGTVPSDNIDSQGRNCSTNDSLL
The test system of data set [2] is Cavia porcellus. Nature of the data set: Bronchoprotective activity in guinea pig assessed as inhibition of histamine-induced bronchoconstriction at ED80 administered intratracheally after 4 to 24 hrs relative to control. In kind it is functional, organism-based. Put shortly: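 Guinea pigs received a single intratracheal dose of agonist. Histamine-induced bronchoconstriction was measured at several time points after dosing, up to 24 h. Bronchoprotection was expressed as inhibition relative to control animals.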

For data set [3], the system named is Cavia porcellus. Nature of the data set: Toxicity in iv dosed guinea pig assessed as change in plasma potassium level up to 60 mins. In kind it is organism-based. The note with it: in vivo, 1 h.
The target of data set [4] is Beta-2 adrenergic receptor (Mus musculus) (UniProt P18762). Nature of the data set: Intrinsic activity at mouse recombinant beta-2 adrenergic receptor.
Sequence of Beta-2 adrenergic receptor (Mus musculus) (P18762 whole entry, looked up): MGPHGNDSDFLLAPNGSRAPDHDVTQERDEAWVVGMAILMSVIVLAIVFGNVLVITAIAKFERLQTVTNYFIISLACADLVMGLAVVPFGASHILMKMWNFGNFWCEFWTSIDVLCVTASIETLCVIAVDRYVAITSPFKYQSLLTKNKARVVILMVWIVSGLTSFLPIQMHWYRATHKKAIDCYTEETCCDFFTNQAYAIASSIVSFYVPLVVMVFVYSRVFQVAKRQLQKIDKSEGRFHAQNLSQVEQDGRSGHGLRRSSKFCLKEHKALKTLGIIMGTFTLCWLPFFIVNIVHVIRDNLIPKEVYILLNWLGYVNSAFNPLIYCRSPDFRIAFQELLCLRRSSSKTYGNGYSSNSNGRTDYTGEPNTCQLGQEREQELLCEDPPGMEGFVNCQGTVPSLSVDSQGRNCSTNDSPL
The target in data set [5] is T1, D(2) dopamine receptor (Homo sapiens, UniProt P14416). The data set can be described thus: Partial agonist activity at human recombinant dopamine D2S receptor expressed in HEK cells by GTPgammaS binding assay. The data set is classed as functional, cell-based. The note with it: HEK293. Background: Binding of GTPγS marks nucleotide exchange on a G protein.
T1 sequence (P14416 whole entry): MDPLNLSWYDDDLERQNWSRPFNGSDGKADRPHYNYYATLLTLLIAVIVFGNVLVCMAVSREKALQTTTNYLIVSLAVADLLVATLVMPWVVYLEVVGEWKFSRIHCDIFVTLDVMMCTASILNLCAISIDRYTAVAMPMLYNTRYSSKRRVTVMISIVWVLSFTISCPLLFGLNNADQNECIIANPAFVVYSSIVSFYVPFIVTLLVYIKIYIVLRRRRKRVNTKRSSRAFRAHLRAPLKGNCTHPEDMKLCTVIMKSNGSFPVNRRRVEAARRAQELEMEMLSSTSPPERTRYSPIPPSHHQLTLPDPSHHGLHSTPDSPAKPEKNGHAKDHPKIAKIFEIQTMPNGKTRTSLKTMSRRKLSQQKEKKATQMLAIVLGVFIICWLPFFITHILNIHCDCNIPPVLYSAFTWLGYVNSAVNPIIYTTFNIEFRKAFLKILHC
Data set [6] can be described thus: Terminal half life in iv dosed guinea pig. The data set is classed as ADME, organism-based, Cavia porcellus. The note with it: in vivo, read-out: beta t1/2 (converted).
The nature of data set [7]: Oral bioavailability in rat. The data set is classed as ADME, organism-based. The note with it: in vivo.
Data set [8] concerns the target Beta-2 adrenergic receptor (Canis lupus familiaris) (UniProt P54833). The data set can be described thus: Intrinsic activity at dog recombinant beta-2 adrenergic receptor.
Data set [9] concerns Cavia porcellus. Nature of the data set: Bronchoprotective activity in guinea pig assessed as inhibition of histamine-induced bronchoconstriction at ED80 administered intratracheally after 24 hrs relative to control. The data set is classed as functional. The gist of the method:
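Guinea pigs received a single intratracheal dose, set from a dose–response in the same histamine-induced bronchoconstriction model. Histamine challenge was given at several times after dosing, and inhibition of bronchoconstriction was measured. Bronchoprotection at 24 h was expressed relative to control animals.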

Data set [10] has as its system Cavia porcellus. Nature of the data set: Bronchoprotective activity in guinea pig assessed as inhibition of histamine-induced bronchoconstriction administered intratracheally after 2 hrs. The note with it: inhaled or nasal. In kind it is functional.
Data set [11] in a line: Apparent volume of distribution in iv dosed rat. The note with it: in vivo, read-out: Vz. In kind it is ADME, organism-based.
In data set [12] the target is Beta-2 adrenergic receptor (Canis lupus familiaris) (UniProt P54833). The data set can be described thus: Agonist activity at dog recombinant beta-2 adrenergic receptor assessed as cAMP accumulation by cell-based assay. In kind it is functional. For orientation: Changes in cAMP serve as a functional read-out for many G protein-coupled receptors.
Sequence of Beta-2 adrenergic receptor (Canis lupus familiaris) (P54833 whole entry, looked up): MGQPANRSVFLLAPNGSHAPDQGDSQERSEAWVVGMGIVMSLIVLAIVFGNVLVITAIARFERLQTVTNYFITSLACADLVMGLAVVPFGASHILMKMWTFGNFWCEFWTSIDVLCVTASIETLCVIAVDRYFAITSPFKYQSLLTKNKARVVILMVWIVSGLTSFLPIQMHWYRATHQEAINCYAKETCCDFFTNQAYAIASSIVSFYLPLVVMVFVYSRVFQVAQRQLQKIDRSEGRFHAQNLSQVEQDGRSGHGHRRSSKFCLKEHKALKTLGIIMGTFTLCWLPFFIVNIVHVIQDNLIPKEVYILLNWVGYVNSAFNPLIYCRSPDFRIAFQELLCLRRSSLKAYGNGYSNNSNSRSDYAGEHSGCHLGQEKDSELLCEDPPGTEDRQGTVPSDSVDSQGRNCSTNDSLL
A short description of data set [13]: Terminal half life in iv dosed dog. The data set is classed as ADME, organism-based, Canis lupus familiaris. The note with it: in vivo, read-out: beta t1/2 (converted).
Data set [14] in a line: Terminal half life in iv dosed rat. In kind it is ADME, organism-based. The settings on record: in vivo, read-out: beta t1/2 (converted).
A short description of data set [15]: Apparent volume of distribution in iv dosed guinea pig. In kind it is ADME, organism-based, Cavia porcellus. The note with it: in vivo, read-out: Vz.
Data set [16] is described as follows: Intrinsic clearance in rat measured per million cells. In kind it is ADME.
The species entered for data set [17] is Oryctolagus cuniculus. Nature of the data set: Intrinsic activity at rabbit recombinant beta-2 adrenergic receptor.
The species entered for data set [18] is Oryctolagus cuniculus. The data set can be described thus: Agonist activity at rabbit recombinant beta-2 adrenergic receptor assessed as cAMP accumulation by cell-based assay.
Data set [19] concerns the target Beta-2 adrenergic receptor (Mus musculus) (UniProt P18762). The data set can be described thus: Agonist activity at mouse recombinant beta-2 adrenergic receptor assessed as cAMP accumulation by cell-based assay. The data set is classed as functional.
A short description of data set [20]: Apparent volume of distribution in iv dosed dog. The data set is classed as ADME, organism-based, Canis lupus familiaris. The note with it: in vivo, read-out: Vz.
Data set [21] addresses Beta-2 adrenergic receptor (Rattus norvegicus) (UniProt P10608). Nature of the data set: Intrinsic activity at beta-2 adrenergic receptor in rat C6 cells. The data set is classed as cell-based.
For data set [22], the target named is T2, Alpha-1D adrenergic receptor (Homo sapiens) (UniProt P25100).
T2 sequence (whole entry): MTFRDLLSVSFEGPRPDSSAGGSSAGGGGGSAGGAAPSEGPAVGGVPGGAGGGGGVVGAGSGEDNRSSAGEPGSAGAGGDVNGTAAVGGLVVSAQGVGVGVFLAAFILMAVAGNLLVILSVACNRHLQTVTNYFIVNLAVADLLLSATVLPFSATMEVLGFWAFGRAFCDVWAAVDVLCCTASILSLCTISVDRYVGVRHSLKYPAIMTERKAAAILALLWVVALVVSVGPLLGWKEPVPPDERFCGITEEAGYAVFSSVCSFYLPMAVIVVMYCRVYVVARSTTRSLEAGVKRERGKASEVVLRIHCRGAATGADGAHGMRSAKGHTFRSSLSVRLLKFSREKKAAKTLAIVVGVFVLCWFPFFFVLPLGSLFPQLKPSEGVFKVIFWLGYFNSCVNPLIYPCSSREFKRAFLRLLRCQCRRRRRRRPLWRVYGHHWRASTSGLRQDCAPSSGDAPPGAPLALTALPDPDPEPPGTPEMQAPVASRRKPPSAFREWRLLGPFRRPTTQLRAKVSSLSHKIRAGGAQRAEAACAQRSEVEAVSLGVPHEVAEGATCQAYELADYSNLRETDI
Nature of the data set: Agonist activity at human recombinant alpha-1D adrenergic receptor expressed in HEK cells assessed as intracellular calcium response. The note with it: HEK293. On the technique in general: Calcium assays in cells follow changes in intracellular calcium, usually with a dye or a luminescent sensor.

Data set [23] has as its target Beta-2 adrenergic receptor (Rattus norvegicus) (UniProt P10608). Nature of the data set: Agonist activity at beta-2 adrenergic receptor in rat C6 cells assessed as cAMP accumulation. In kind it is functional, cell-based.
Data set [24] in a line: Oral bioavailability in dog. The note with it: in vivo. In kind it is ADME, organism-based, Canis lupus familiaris.
Data set [25] relates to Cavia porcellus. The data set can be described thus: Bronchoprotective activity in guinea pig assessed as inhibition of histamine-induced bronchoconstriction administered intratracheally after 2 hrs in presence of propanolol. The data set is classed as functional, organism-based. The gist of the method:
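In the guinea pig histamine-induced bronchoconstriction model, propranolol was given at 1 mg/kg i.v. to check that the bronchoprotection was mediated through β2 receptors.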

The target in data set [26] is Beta-2 adrenergic receptor (Cavia porcellus) (UniProt Q8K4Z4). The note with it: Trachea.
Sequence of Beta-2 adrenergic receptor (Cavia porcellus) (Q8K4Z4 whole entry, looked up): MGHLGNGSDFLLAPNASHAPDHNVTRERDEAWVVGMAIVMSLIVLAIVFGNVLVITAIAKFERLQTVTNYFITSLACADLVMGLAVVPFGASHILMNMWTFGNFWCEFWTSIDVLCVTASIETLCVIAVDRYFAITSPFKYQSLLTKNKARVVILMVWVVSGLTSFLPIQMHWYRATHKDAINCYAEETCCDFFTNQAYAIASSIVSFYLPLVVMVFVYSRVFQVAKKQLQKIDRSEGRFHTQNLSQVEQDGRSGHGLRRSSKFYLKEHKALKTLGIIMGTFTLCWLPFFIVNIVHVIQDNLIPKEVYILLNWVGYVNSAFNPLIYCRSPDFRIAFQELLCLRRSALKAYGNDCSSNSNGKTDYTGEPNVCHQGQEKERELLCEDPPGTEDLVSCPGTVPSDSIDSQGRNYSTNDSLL
Data set [27] addresses T1, D(2) dopamine receptor. The data set can be described thus: Agonist activity at human recombinant dopamine D2S receptor expressed in HEK cells by GTPgammaS binding assay. The data set is classed as functional, HEK293.

Molecules are shown by their SMILES. Activity calls are given as the source filed them. The rule behind the calls is not given here. Where only a bound is given, the exact number is not on record here.

Sequence of Beta-2 adrenergic receptor (Rattus norvegicus) (P10608 whole entry, looked up): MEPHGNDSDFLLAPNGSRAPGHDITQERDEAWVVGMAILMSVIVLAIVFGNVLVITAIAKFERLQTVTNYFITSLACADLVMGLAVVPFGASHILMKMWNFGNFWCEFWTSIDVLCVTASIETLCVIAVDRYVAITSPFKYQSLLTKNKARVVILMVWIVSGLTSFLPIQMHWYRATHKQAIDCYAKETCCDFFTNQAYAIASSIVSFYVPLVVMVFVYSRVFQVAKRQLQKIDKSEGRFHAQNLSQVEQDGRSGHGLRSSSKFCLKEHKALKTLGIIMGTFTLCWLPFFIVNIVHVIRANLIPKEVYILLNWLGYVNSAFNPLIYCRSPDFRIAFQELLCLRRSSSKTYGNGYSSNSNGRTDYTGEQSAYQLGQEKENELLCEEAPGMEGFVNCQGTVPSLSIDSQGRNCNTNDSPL

What is called EC50 is the concentration at which the effect is half-maximal. Regarding `NCCCN(CCNCCc1ccc(O)c2[nH]c(=O)sc12)C(=O)CCOCCc1ccccc1`, the 50% effective concentration (EC50) in [1] is 316 nM.
For `CCN(CC)CCN(CCNCCc1ccc(O)c2[nH]c(=O)sc12)C(=O)CCOCCc1cccc(OC)c1`, the EC50 in data set [1] is 7.94 nM.
As to `CN(C)CCN(CCNCCc1ccc(O)c2[nH]c(=O)sc12)C(=O)CCOCCc1ccccc1`, in data set [1], the EC50 is 6.31 nM.
In the case of `OCc1cc(C(O)CNCCCCCCOCCCCc2ccccc2)ccc1O` (stereo unspecified), the inhibition entry in data set [2] is “Active”.
`CN(CCCN(CCNCCc1ccc(O)c2[nH]c(=O)sc12)C(=O)CCOCCc1cccc(Cl)c1)C1CC1`: the EC50 in data set [1] was 7.94 nM.
Same read-out and setting: as for `CC(C)N(C)CCCN(CCNCCc1ccc(O)c2[nH]c(=O)sc12)C(=O)CCOCCc1cccc(Cl)c1`, the figure is 5.01 nM.
Usually bioavailability stands for dose-corrected exposure relative to a reference, in per cent. A high value points to much systemic uptake. What is called hepatocyte CLint is a measure of how fast metabolising enzymes remove a compound, apart from limits set by blood flow. For the compound `Br.CCN(CC)CCN(CCNCCc1ccc(O)c2[nH]c(=O)sc12)C(=O)CCOCCc1cccc2ccccc12`, the Activity result in data set [3] is “Toxic”. The result in data set [4], in data set [5], in [8], in [12], in data set [17] and in data set [18] was Active. The result in data set [19], in data set [21] and in [23] was Active. Further, the half-life in data set [6] is 17 h; in data set [13], 18 h; in data set [14], 11 h. Further, the bioavailability in data set [7] and in data set [24] was below 2% throughout. Also, in data set [9], the “inhibition (INH)” value was 58%. Besides, in data set [10], the ED80 stood at 0.027 mg/kg. Also, the Vd in data set [11] is 23 L/kg; in [15], 22 L/kg; in [20], 17 L/kg. The intrinsic clearance (hepatocyte CLint) in data set [16] was 105 µL/min/1e6 cells. In addition, the result in data set [22] and in data set [25] was inactive.
On to `O=C(CCOCCc1cccc(Cl)c1)N(CCNCCc1ccc(O)c2[nH]c(=O)sc12)CCN1CCCCC1`, for which the EC50 in data set [1] is 12.6 nM.
As for `CC(C)(C)NCC(O)c1ccc(O)c(CO)c1` (stereo unspecified) [ALBUTEROL], the Activity entry in data set [3] was “Toxic”.
On to `CN(C)CCCN(CCNCCc1ccc(O)c2[nH]c(=O)sc12)C(=O)CCOCCc1ccccc1`, for which the EC50 in [1] is 15.8 nM.
In the case of `CCN(CC)CCN(CCNCCc1ccc(O)c2[nH]c(=O)sc12)C(=O)CCOCCc1cccc(Cl)c1`, the EC50 in data set [1] is 6.31 nM.
In [26], `CCc1cc2c(cc1CC)CC(NC[C@H](O)c1ccc(O)c3[nH]c(=O)ccc13)C2` had a pA50 of 7.7.
Consider `CCN(C)CCCN(CCNCCc1ccc(O)c2[nH]c(=O)sc12)C(=O)CCOCCc1cccc(Cl)c1`, for which the EC50 in [1] is 10 nM.
On to `O=c1[nH]c2c(O)ccc(CCNCCS(=O)(=O)CCCOCCc3ccccc3)c2s1` [SIBENADET], for which, in data set [27], the 50% effective concentration (EC50) was 2 nM.
